Measurements as given in ChEMBL document CHEMBL4020832, “Development of (6 R)-2-Nitro-6-[4-(trifluoromethoxy)phenoxy]-6,7-dihydro-5 H-imidazo[2,1- b][1,3]oxazine (DNDI-8219): A New Lead for Visceral Leishmaniasis” (J Med Chem, 2018).

Tests used:
Syrian golden hamster = assay: Oral bioavailability in golden Syrian hamster at 40 mg/kg by LC-MS/MS analysis; type: ADME, organism-based, Mesocricetus auratus; conditions: in vivo
Liver [1] = assay: Metabolic stability in human liver microsomes assessed as parent compound remaining at 1 uM after 1 hr; type: ADME, microsome
Liver [2] = assay: Metabolic stability in CD-1 mouse liver microsomes assessed as parent compound remaining at 1 uM after 1 hr; type: ADME, microsome
[3] = Metabolic stability in hamster liver microsomes assessed as parent compound remaining at 1 uM after 1 hr; type: ADME, microsome; conditions: read-out: Stability
[4] = Initial concentration in golden Syrian hamster at 2 mg/kg, iv by LC-MS/MS analysis; type: ADME, organism-based, Mesocricetus auratus; conditions: in vivo
Method in brief: (§1)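 Fasted female golden Syrian hamsters given 2 mg/kg iv as a solution in 20% NMP and 40% PEG-400 in citrate buffer pH 3. Plasma concentrations determined by LC–MS/MS to derive PK parameters.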

[5] = Clearance in golden Syrian hamster at 2 mg/kg, iv by LC-MS/MS analysis; type: ADME, organism-based, Mesocricetus auratus; conditions: in vivo
[6] = Volume of distribution at steady state in golden Syrian hamster at 2 mg/kg, iv by LC-MS/MS analysis; type: ADME, organism-based, Mesocricetus auratus; conditions: in vivo, read-out: Vdss; method in brief: as §1
[7] = Half life in golden Syrian hamster at 2 mg/kg, iv by LC-MS/MS analysis; type: ADME, organism-based, Mesocricetus auratus; conditions: in vivo
Method in brief: (§2)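 Fasted female golden Syrian hamsters. IV dose was 2 mg/kg as a solution in 20% NMP and 40% PEG-400 in citrate buffer (pH 3). Oral dosing at 40–50 mg/kg used PEG-400 as vehicle. Plasma was quantified by LC–MS/MS. AUClast was taken to the last time point (24 or 48 h).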

[8] = AUClast in golden Syrian hamster at 2 mg/kg, iv after 24 to 48 hrs by LC-MS/MS analysis; type: ADME, organism-based, Mesocricetus auratus; conditions: in vivo; method in brief: as §2
[9] = Cmax in golden Syrian hamster at 40 mg/kg, po by LC-MS/MS analysis; type: ADME, organism-based, Mesocricetus auratus; parameters: dose 40 mg/kg, route oral; conditions: in vivo; method in brief: as §2
[10] = Tmax in golden Syrian hamster at 40 mg/kg, po by LC-MS/MS analysis; type: ADME, organism-based, Mesocricetus auratus; conditions: in vivo
[11] = Half life in golden Syrian hamster at 40 mg/kg, po by LC-MS/MS analysis; type: ADME, organism-based, Mesocricetus auratus; conditions: in vivo
[12] = AUClast in golden Syrian hamster at 40 mg/kg, po after 24 to 48 hrs by LC-MS/MS analysis; type: ADME, organism-based, Mesocricetus auratus; conditions: in vivo; method in brief: as §2
Liver [13] = assay: Metabolic stability in CD-1 mouse liver microsomes assessed as parent compound remaining at 0.5 uM after 0.5 hr; type: ADME, microsome
[14] = Metabolic stability in hamster liver microsomes assessed as parent compound remaining at 0.5 uM after 0.5 hr; type: ADME, microsome; conditions: read-out: Stability
[15] = Initial concentration in Swiss albino mouse at 1 mg/kg, iv by LC-MS/MS analysis; type: ADME, organism-based; conditions: in vivo
Method in brief: (§3)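 Male Swiss albino mice given 1 mg/kg iv in 20% NMP/40% PEG-400 in 100 mM citrate buffer pH 3. Plasma sampled at 0.083, 0.25, 0.5, 1, 2, 4, 6, 8, 10, 24 and 48 h. Levels measured by LC–MS/MS; noncompartmental PK parameters.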

[16] = Clearance in Swiss albino mouse at 1 mg/kg, iv by LC-MS/MS analysis; type: ADME, organism-based; conditions: in vivo
[17] = Volume of distribution at steady state in Swiss albino mouse at 1 mg/kg, iv by LC-MS/MS analysis; type: ADME, organism-based; conditions: in vivo, read-out: Vdss; method in brief: as §3
[18] = Half life in Swiss albino mouse at 1 mg/kg, iv by LC-MS/MS analysis; type: ADME, organism-based; conditions: Swiss albino, in vivo
[19] = Cmax in Swiss albino mouse at 25 mg/kg, po by LC-MS/MS analysis; type: ADME, organism-based; parameters: dose 25 mg/kg, route oral; conditions: in vivo
[20] = Tmax in Swiss albino mouse at 25 mg/kg, po by LC-MS/MS analysis; type: ADME, organism-based; conditions: in vivo
Method in brief: (§4)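 Male Swiss albino mice dosed orally at 25 mg/kg as a suspension in 0.5% CMC/0.08% Tween 80 in water. Plasma sampled 0.25–48 h, analysed by LC–MS/MS. F from dose-normalized AUClast against a 1 mg/kg iv dose.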

Mus musculus [21] = assay: Oral bioavailability in Swiss albino mouse at 25 mg/kg by LC-MS/MS analysis; type: ADME, organism-based; conditions: in vivo; method in brief: as §4
Mus musculus [22] = assay: Cmax in Swiss albino mouse at 40 mg/kg, po by LC-MS/MS analysis; type: ADME, organism-based; parameters: dose 40 mg/kg, route oral; conditions: in vivo
Mus musculus [23] = assay: Tmax in Swiss albino mouse at 40 mg/kg, po by LC-MS/MS analysis; type: ADME, organism-based; conditions: in vivo
[24] = Half life in Swiss albino mouse at 40 mg/kg, po by LC-MS/MS analysis; type: ADME, organism-based; conditions: in vivo
Mus musculus [25] = assay: AUClast in Swiss albino mouse at 40 mg/kg, po after 24 to 48 hrs by LC-MS/MS analysis; type: ADME, organism-based; conditions: in vivo
[26] = Initial concentration in Sprague-Dawley rat at 1 mg/kg, iv by LC-MS/MS analysis; type: ADME, organism-based; conditions: in vivo
Method in brief: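 Male Sprague-Dawley rats, fasted, dosed iv at 1 mg/kg as a solution in 20% NMP/40% PEG-400 in citrate buffer (pH 3). Plasma was analysed by LC–MS/MS and C0 was derived with WinNonlin-type PK analysis.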

[27] = Clearance in Sprague-Dawley rat at 1 mg/kg, iv by LC-MS/MS analysis; type: ADME, organism-based; conditions: in vivo
Method in brief: (§5)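 Fasted male Sprague-Dawley rats. IV dose was 1 mg/kg as a solution in 20% NMP and 40% PEG-400 in citrate buffer (pH 3). Oral dose was 40–50 mg/kg as a suspension in 0.08% Tween 80 and 0.5% CMC in water. Plasma was analysed by LC–MS/MS. AUClast was taken to the last time point (24 or 48 h).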

[28] = Volume of distribution at steady state in Sprague-Dawley rat at 1 mg/kg, iv by LC-MS/MS analysis; type: ADME, organism-based; conditions: in vivo, read-out: Vdss
Method in brief: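 Fasted male Sprague-Dawley rats received 1 mg/kg iv as a solution in 20% NMP/40% PEG-400 in citrate buffer pH 3. Plasma concentrations by LC–MS/MS used for PK parameter estimation.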

[29] = Half life in Sprague-Dawley rat at 1 mg/kg, iv by LC-MS/MS analysis; type: ADME, organism-based; conditions: in vivo; method in brief: as §5
[30] = AUClast in Sprague-Dawley rat at 1 mg/kg, iv after 24 to 48 hrs by LC-MS/MS analysis; type: ADME, organism-based; conditions: in vivo; method in brief: as §5
Rattus norvegicus [31] = assay: Cmax in Sprague-Dawley rat at 40 mg/kg, po by LC-MS/MS analysis; type: ADME, organism-based; parameters: dose 40 mg/kg, route oral; conditions: in vivo; method in brief: as §5
Rattus norvegicus [32] = assay: Tmax in Sprague-Dawley rat at 40 mg/kg, po by LC-MS/MS analysis; type: ADME, organism-based; conditions: in vivo
Method in brief: (§6)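 Fasted male Sprague-Dawley rats dosed orally at 40–50 mg/kg as a suspension in 0.08% Tween 80/0.5% CMC in water. iv reference was 1 mg/kg in 20% NMP/40% PEG-400 in citrate buffer pH 3. Plasma analysed by LC–MS/MS. F from dose-normalized AUClast.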

Rattus norvegicus [33] = assay: Oral bioavailability in Sprague-Dawley rat at 40 mg/kg by LC-MS/MS analysis; type: ADME, organism-based; conditions: in vivo; method in brief: as §6
[34] = Octanol/phosphate buffer solution distribution coefficient, log D of the compound at pH 7.4 by LC-MS/MS method; type: physicochemical; conditions: octanol/water
Method in brief: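 Shake-flask partition between octanol and 100 mM phosphate buffer pH 7.4 at room temperature, final matrix 1% DMSO. Phases quantified by LC–MS/MS.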

[35] = Apparent permeability from apical to basolateral side in MDCK cells harboring MDR1 at 2 uM after 150 mins by LC-MS/MS analysis; type: ADME, cell-based, Canis lupus familiaris; conditions: dog
Method in brief: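 MDCK-MDR1 monolayers were seeded at 2 × 10^5 cells/cm2 and grown to confluence over 4–7 days. Compound at 2 μM in 0.4% DMSO/HBSS was applied apically or basolaterally. Plates were incubated 150 min at 37 °C, 5% CO2, in triplicate. Quantitation was by LC–MS/MS analyte/internal-standard peak-area ratio.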

[36] = AUClast in Swiss albino mouse at 1 mg/kg, iv after 24 to 48 hrs by LC-MS/MS analysis; type: ADME, organism-based; conditions: in vivo
[37] = AUClast in Swiss albino mouse at 25 mg/kg, po after 24 to 48 hrs by LC-MS/MS analysis; type: ADME, organism-based; conditions: in vivo
Liver [38] = assay: Metabolic stability in human liver microsomes assessed as parent compound remaining at 0.5 uM after 0.5 hr; type: ADME, microsome

| SMILES | F (Syrian golden hamster) | Stability (Liver [1]) | Stability (Liver [2]) | remaining at 1 h, 1 µM [3] | C0 [4] | clearance [5] | Vd [6] | half-life [7] | AUC(0-t) [8] | Cmax [9] | Tmax [10] | half-life [11] | AUC(0-t) [12] | Stability (Liver [13]) | remaining at 0.5 h, 0.5 µM [14] | C0 [15] | clearance [16] | Vd [17] | half-life [18] | Cmax [19] | other results |
| --- | --- | --- | --- | --- | --- | --- | --- | --- | --- | --- | --- | --- | --- | --- | --- | --- | --- | --- | --- | --- | --- |
| O=[N+]([O-])c1cn2c(n1)OC[C@H](OCc1ccc(-c3ccc(F)cc3F)cn1)C2 | 37% | 59% | 57% | 5.2% | 930 ng/mL | 63 mL/min/kg | 4 L/kg | 0.83 h | 480 ng·h/mL | 1900 ng/mL | 0.75 h | 0.83 h | 3950 ng·h/mL | – | – | – | – | – | – | – | – |
| O=[N+]([O-])c1cn2c(n1)OCC(COc1ccc(-c3ccc(OC(F)(F)F)cc3)nc1)C2 (stereo unspecified) | – | – | – | – | – | – | – | – | – | – | – | – | – | 96% | 88% | 750 ng/mL | 1.2 mL/min/kg | 1.9 L/kg | 20 h | 870 ng/mL | Tmax [20]: 10 h; F (Mus musculus [21]): 11% |
| O=[N+]([O-])c1cn2c(n1)OC[C@H](Oc1ccc(OC(F)(F)F)cc1)C2 | 100% | – | – | 19% | 660 ng/mL | – | 6.5 L/kg | 1.4 h | 420 ng·h/mL | 2100 ng/mL | 3.3 h | 2.2 h | 11200 ng·h/mL | – | – | – | – | – | – | – | Cmax (Mus musculus [22]): 21000 ng/mL; Tmax (Mus musculus [23]): 5.3 h; half-life [24]: 7.8 h; AUClast (Mus musculus [25]): 272000 ng·h/mL; C0 [26]: 540 ng/mL; clearance [27]: 11 mL/min/kg; Vd [28]: 2.7 L/kg; half-life [29]: 3 h; AUC(0-t) [30]: 1510 ng·h/mL; Cmax (Rattus norvegicus [31]): 5200 ng/mL; Tmax (Rattus norvegicus [32]): 6.7 h; F (Rattus norvegicus [33]): 100%; logD [34]: 2.59; Papp [35]: 32.4 ×10⁻⁶ cm/s |
| O=[N+]([O-])c1cn2c(n1)OCC(COc1ccc(-c3ccc(F)cc3)nc1)C2 (stereo unspecified) | – | – | – | – | – | – | – | – | – | – | – | – | – | – | 64% | 440 ng/mL | 5.2 mL/min/kg | 1.8 L/kg | 2.7 h | 840 ng/mL | AUC(0-t) [36]: 3180 ng·h/mL; Tmax [20]: 8 h; AUC(0-t) [37]: 12000 ng·h/mL; F (Mus musculus [21]): 15% |
| O=[N+]([O-])c1cn2c(n1)OC[C@H](OCc1ccc(-c3ccc(OC(F)(F)F)cc3F)cn1)C2 | 74% | 27% | 40% | 10% | 940 ng/mL | 18 mL/min/kg | 4.2 L/kg | 3.9 h | 1890 ng·h/mL | 4200 ng/mL | 2 h | 3.9 h | 26700 ng·h/mL | 79% | 69% | – | – | – | – | – | Cmax (Mus musculus [22]): 32000 ng/mL; Stability (Liver [38]): 75%; Tmax (Mus musculus [23]): 3.3 h; half-life [24]: 6.1 h; AUClast (Mus musculus [25]): 265000 ng·h/mL |
